Screening data: PubChem, several laboratories
The list is not random: actives were taken first. Their share in the collection is about 2.1%.
IEC-6 tox: counter-screen for KLF5 inhibitors: cytotoxicity in IEC-6 cells; hit rate 0.78% among 290,000; inhibition, % at 5 µM; IEC-6 cytotoxicity, luminescence viability; AID 1825;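 also: 0% = plate median of test compound wells and 100% = cytotoxic reference compound wells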
bCat nuc transl: beta-catenin nuclear translocation modulation; nuclear translocation activity, % at 5 µM; hit rate 0.3% among 190,000; HeLa beta-catenin nuclear translocation, immunofluorescence imaging;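 active = nuclear translocation activity above 50% at 5 µM, with a well cell count of 50 or more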;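 also: per-cell ratio of nuclear to cytoplasmic median beta-catenin stain intensity; plate controls were DMSO negative control for no effect and GSK-3 inhibitor IX positive control for full effect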
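Test system: human HeLa cells, endogenous beta-catenin. Times: 24 h compound exposure, 37°C. Measured by: beta-catenin immunofluorescence imaging with DAPI.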
MT stabilize HCS: stabilizes microtubules in HeLa cells; hit rate 0.83% among 200,000; % tubulin-high responders, % at 10 µM; HeLa tubulin immunostaining HCS, 24 h; share of cells brighter than vehicle mean+2SD;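 active = plate Z-score above 3 for both tubulin-high and condensed-nucleus cell shares, with cell loss under 80%, at 10 µM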;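 also: anti alpha tubulin signal scored within the nucleus-defined area of each cell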
BaF3 tox: reduces parental Ba/F3 cell viability, JAK2V617F counter-screen. CellTiter-Glo ATP luminescence. inhibition, % at 5.6 µM. hit rate 1.1% among 220,000;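 active = inhibition above a per-campaign cutoff, the mean inhibition of all tested compounds plus 3 SD, cut at about 27% in these data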;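 also: 0% = DMSO wells and 100% = JAK Inhibitor I control wells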
Ba/F3 V617F tox: loss of viability in JAK2V617F-driven Ba/F3 cells; Ba/F3 EpoR-JAK2V617F viability, ATP luminescence; inhibition, % at 5.6 µM; hit rate 1.1% among 220,000;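 active = inhibition above the campaign mean plus 3 SD over all tested compounds, cut at about 24% in these data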;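 also: cytokine-independent growth of Ba/F3 cells driven by EpoR plus mutant JAK2; 0% = DMSO-treated cells and 100% = JAK inhibitor I control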
KLF5 inhibitor: suppresses KLF5 promoter-driven expression | DLD-1 KLF5 promoter-luciferase reporter, luminescence | inhibition, % at 5 µM | hit rate 0.23% among 290,000;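 active = inhibition above a per-plate limit of that plate's mean compound inhibition plus 3 SD, cut at about 60% in these data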;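 also: 0% = DMSO wells and 100% = LY294002 at 200 µM; higher means less KLF5 promoter-driven luciferase light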
IEC-6 cytotox cf: IEC-6 cytotoxicity, confirmation assay; shares compounds with IEC-6 tox; IEC-6 rat intestinal epithelial viability, luminescence; inhibition, % at 5 µM; hit rate 63% among 1,900;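 also: 0% = vehicle and 100% = reference cytotoxic drug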
* marks the source's active call; other numbers are inactive results; . = no result given. Rule as the data show it, unless noted: active = inhibition above about 22%; inactive = the rest.

SMILES	IEC-6 tox	bCat nuc transl	MT stabilize HCS	BaF3 tox	Ba/F3 V617F tox	KLF5 inhibitor	IEC-6 cytotox cf
O=Nc1c(-c2c(O)[nH]c3cc(Br)ccc23)[nH]c2ccccc12	23*	.	.	.	.	4	3
CCOc1ccccc1NC(=O)c1cccc(NC(=O)c2ccco2)c1	55*	72*	41*	68*	82*	45	52*
CCCn1nnc(NC(=O)COc2ccc(C3CCCCC3)cc2)n1	2	-3	1	0	1	0	.
CC(C)Cc1ccc(CN2CCCC(NC(=O)c3nn(C)c(=O)c4ccccc34)C2)cc1 (configuration not stated)	-9	.	.	.	.	-5	.
COc1cc(/C=C/CN2CCN(Cc3ccc(C)o3)C(CCO)C2)ccc1O (configuration not stated)	8	-2	1	2	0	16	.
COc1cccc(C2NC(=S)NC(C)=C2C(=O)c2ccccc2)c1OC (configuration not stated)	68*	132*	24*	78*	84*	55	50*
O=C(c1ccc(Cl)cc1Cl)N1CCC(C(=O)N2CCOCC2)CC1	0	.	.	.	.	-16	.
Cc1ccc2c(CN(C)Cc3ccccc3)cc(=O)oc2c1C	55*	.	.	.	.	-34	33*
COc1ccc(-n2c(SCC(=O)Nc3ncc(Cl)cc3Cl)nc3ccccc32)cc1	69*	3	6	7	4	41	39*
O=C(CNC(=O)c1cccs1)c1ccc(Br)cc1	-8	.	.	.	.	-112	.
O=C(COc1ccc(/C=N/NC(=O)C(=O)N2CCCCC2)cc1)Nc1ccccc1Cl	-1	6	3	6	1	-14	.
O=C(CSc1ncn[nH]1)Nc1ccc2c(c1)CCC2	-5	-1	3	3	-2	-27	.
CC(=O)c1ccc(Nc2cc(C)nc3c(C)cccc23)cc1	81*	67*	18*	76*	77*	35	60*
C/C(CCC12CC3CC(CC(C3)C1)C2)=N\NC(N)=S	-4	.	0	1	-3	-14	.
CC(Oc1ccc(Br)cc1)C(=O)Nc1nc(-c2ccccn2)cs1 (configuration not stated)	50*	.	.	.	.	21	24*
C/C(=N\NC(=O)c1ccc(Cl)cc1)c1ccccn1	23*	.	.	.	.	33	99*
CCc1cccc(NC(=S)Nc2cccc3ccccc23)c1	29*	.	.	.	.	-48	14
Cc1nnc(N/N=C/c2cccc(OCc3ccc(Cl)c(Cl)c3)c2)n1N	98*	-3	5	6	5	-137	4
COc1cc(C2C(C#N)=C(N)N(Nc3ccccc3)C3=C2C(=O)CC(C)(C)C3)ccc1OCc1ccccc1 (configuration not stated)	0	6	3	4	4	-14	.
CCOc1ccccc1NC(=O)c1nc(S(=O)(=O)Cc2ccccc2)ncc1Cl	99*	.	.	.	.	34	11
COc1ccccc1-c1cc(C(=O)Nc2cccnc2)no1	58*	70*	24*	57*	75*	38	39*
CCOC(=O)c1ccc(NC2=CC(=O)CC(c3ccco3)C2)cc1 (configuration not stated)	3	-1	3	3	3	10	.
CCn1c2ccccc2c2cc(NC(=O)c3ccc(=O)oc3)ccc21	3	2	.	1	-1	7	.
COc1ccc(/C=C/C(=O)c2cc(F)ccc2OC(=O)c2ccccc2)cc1OC	46*	.	14	1	0	56	37*
O=C(CSc1nc(O)cc(=O)n1-c1ccccc1)NC1CCCCC1	7	-6	2	2	2	0	.
Cc1ccc(-c2nc(N)sc2-c2ccccc2)cc1C	0	1	2	4	-3	-1	.
CCC(CC)C1C(C#N)=C(N)Oc2n[nH]c(-c3ccccc3)c21 (configuration not stated)	-1	5	5	1	-3	-7	.
O=C(CNc1cc(S(=O)(=O)N2CCCC2)ccc1OCC(F)(F)F)Nc1cccc(C(F)(F)F)c1	1	0	2	9	2	-30	.
CCC(=O)NC(c1ccc(OC)cc1)c1c(O)ccc2ccccc12 (configuration not stated)	23*	0	18*	2	2	14	9
